From ChEMBL document CHEMBL4052588, “Design of a Biased Potent Small Molecule Inhibitor of the Bromodomain and PHD Finger-Containing (BRPF) Proteins Suitable for Cellular and in Vivo Studies” (J Med Chem, 2017)

How the values were obtained:
[1] = target: Chromatin remodeling regulator CECR2 (Homo sapiens, UniProt Q9BXF3); assay: Inhibition of human CECR2 expressed in Escherichia coli BL21 after 1 hr by BROMOscan assay
[2] = target: SWI/SNF-related matrix-associated actin-dependent regulator of chromatin subfamily A member 2 (Homo sapiens, UniProt P51531); assay: Inhibition of human SMARCA2A expressed in Escherichia coli BL21 after 1 hr by BROMOscan assay
Chain of SWI/SNF-related matrix-associated actin-dependent regulator of chromatin subfamily A member 2 (P51531 whole entry): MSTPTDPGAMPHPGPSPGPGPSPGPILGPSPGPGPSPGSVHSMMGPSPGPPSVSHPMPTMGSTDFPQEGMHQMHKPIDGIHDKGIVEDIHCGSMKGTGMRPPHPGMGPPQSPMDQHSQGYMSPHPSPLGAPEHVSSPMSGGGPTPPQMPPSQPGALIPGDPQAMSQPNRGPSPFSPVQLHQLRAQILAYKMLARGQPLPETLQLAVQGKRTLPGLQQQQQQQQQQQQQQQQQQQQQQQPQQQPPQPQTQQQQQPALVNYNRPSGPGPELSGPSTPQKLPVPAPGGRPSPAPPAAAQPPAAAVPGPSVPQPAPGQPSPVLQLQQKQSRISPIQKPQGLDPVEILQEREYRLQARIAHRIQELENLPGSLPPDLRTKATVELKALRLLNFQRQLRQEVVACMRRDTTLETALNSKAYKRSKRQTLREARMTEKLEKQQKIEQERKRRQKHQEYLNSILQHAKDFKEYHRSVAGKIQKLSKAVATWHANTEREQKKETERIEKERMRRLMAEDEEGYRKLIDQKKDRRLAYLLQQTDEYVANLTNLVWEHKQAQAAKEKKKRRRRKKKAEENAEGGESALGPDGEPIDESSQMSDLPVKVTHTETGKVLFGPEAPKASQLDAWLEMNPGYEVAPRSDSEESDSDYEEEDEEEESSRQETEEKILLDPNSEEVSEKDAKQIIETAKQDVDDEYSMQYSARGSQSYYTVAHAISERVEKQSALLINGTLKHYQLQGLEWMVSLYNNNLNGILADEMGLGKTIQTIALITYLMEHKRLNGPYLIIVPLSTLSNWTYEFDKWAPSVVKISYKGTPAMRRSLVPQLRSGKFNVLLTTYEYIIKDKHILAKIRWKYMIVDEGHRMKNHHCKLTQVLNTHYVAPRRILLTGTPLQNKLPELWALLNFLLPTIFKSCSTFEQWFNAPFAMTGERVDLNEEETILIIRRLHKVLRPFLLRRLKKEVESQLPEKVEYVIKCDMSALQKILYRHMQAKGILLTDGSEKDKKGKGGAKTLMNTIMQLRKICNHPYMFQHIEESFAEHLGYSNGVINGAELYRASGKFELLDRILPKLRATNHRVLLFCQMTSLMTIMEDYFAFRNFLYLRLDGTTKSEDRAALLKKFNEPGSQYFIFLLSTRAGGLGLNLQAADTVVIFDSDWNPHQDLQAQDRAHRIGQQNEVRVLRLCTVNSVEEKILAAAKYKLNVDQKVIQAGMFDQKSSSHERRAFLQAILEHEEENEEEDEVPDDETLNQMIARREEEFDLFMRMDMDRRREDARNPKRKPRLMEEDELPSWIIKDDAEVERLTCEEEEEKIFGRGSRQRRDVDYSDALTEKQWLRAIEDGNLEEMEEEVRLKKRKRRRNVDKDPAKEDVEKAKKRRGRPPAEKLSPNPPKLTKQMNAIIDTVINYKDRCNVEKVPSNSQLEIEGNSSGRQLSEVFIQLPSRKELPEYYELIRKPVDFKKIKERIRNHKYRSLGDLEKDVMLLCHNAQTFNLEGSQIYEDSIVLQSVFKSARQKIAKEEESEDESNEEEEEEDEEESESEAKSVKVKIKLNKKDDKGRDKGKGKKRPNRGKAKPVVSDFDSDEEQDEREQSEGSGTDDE

[3] = target: Nucleosome-remodeling factor subunit BPTF (Homo sapiens, UniProt Q12830); assay: Inhibition of human His tagged FALZ incubated for 30 mins followed by addition of biotinylated peptide and further incubation for 30 mins measured by AlphaScreen assay
[4] = target: T1, Peregrin (Homo sapiens, UniProt P55201); assay: Binding affinity to human BRPF1 by isothermal titration calorimetry
T1 sequence (P55201 whole entry): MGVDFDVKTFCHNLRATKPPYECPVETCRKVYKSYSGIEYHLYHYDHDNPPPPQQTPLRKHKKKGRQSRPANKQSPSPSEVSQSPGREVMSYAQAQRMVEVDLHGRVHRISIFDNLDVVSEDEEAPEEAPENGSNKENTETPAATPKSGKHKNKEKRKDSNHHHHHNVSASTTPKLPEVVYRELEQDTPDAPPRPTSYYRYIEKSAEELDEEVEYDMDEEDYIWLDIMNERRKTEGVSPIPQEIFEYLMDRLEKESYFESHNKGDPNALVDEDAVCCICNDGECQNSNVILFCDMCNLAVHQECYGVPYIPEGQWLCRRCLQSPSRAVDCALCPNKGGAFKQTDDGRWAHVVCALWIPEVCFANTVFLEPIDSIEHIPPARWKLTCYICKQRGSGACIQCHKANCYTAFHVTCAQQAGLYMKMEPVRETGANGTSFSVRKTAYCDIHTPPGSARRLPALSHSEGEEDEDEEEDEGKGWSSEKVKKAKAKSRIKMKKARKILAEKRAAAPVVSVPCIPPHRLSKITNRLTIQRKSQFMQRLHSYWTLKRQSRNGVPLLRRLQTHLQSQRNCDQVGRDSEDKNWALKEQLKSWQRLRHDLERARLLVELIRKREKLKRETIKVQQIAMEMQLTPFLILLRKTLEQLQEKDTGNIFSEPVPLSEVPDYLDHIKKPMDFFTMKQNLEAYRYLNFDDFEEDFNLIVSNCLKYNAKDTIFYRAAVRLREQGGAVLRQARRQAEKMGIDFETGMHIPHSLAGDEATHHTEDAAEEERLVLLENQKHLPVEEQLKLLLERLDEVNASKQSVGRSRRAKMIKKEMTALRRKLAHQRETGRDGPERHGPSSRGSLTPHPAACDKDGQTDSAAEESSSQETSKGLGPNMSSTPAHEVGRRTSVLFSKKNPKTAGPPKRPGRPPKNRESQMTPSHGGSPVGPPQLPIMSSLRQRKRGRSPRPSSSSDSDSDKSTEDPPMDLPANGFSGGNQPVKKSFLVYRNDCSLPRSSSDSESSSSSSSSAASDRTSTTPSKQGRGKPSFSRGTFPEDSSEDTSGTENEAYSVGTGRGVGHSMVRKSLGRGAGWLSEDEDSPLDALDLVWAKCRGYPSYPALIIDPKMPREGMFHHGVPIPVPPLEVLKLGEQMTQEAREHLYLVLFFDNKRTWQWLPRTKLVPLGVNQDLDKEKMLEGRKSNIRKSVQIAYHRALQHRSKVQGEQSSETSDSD
In short: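 Titration of compound into BRPF1 bromodomain; binding heats recorded per injection, normalized enthalpies fitted by nonlinear least squares to a single-binding-site model to give KD, ΔH and TΔS.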

[5] = Apparent permeability from basolateral to apical side in human Caco2 cells at 10 uM after 2 hrs by LC-MS/MS analysis; assay type: ADME, cell-based; conditions: Caco-2
[6] = test system: NOMO-1; assay: Growth inhibition of human NOMO1 cells after 72 hrs; assay type: functional; conditions: NOMO-1, 72 h
[7] = test system: MV4-11; assay: Growth inhibition of human MV4-11 cells after 72 hrs; assay type: functional; conditions: MV4-11, 72 h
[8] = test system: COLO 205; assay: Growth inhibition of human COLO205 cells after 72 hrs; assay type: functional; conditions: COLO 205, 72 h
[9] = test system: SK-CO-1; assay: Growth inhibition of human SKCO1 cells after 72 hrs; assay type: functional; conditions: SK-CO-1, 72 h
[10] = Growth inhibition of human QGP1 cells after 72 hrs; assay type: functional; conditions: QGP-1, 72 h
[11] = test system: RKO; assay: Growth inhibition of human RKO cells after 72 hrs; assay type: functional
[12] = test system: ASPC1; assay: Growth inhibition of human AsPC1 cells after 72 hrs; assay type: functional; conditions: ASPC1, 72 h
[13] = Clearance in CD-1 mouse blood at 1 mg/kg, iv administered as bolus; assay type: ADME, organism-based; conditions: whole blood
In short: (§1)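 Female CD-1 mice (n = 3), single dosing: intravenous 1.0 mg/kg, or oral 3.0 mg/kg given as a suspension. Blood levels were followed over time to derive clearance, volume of distribution, elimination half-life, Cmax, Tmax, AUC0−∞, oral bioavailability and fraction absorbed.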

[14] = Cmax in CD-1 mouse blood at 3 mg/kg, po; assay type: ADME, organism-based; design: dose 3 mg/kg, route oral; conditions: whole blood; in short: as §1
[15] = AUC (0 to infinity) in CD-1 mouse blood at 3 mg/kg, po; assay type: ADME, organism-based; design: dose 3 mg/kg, time infinity, route oral; conditions: whole blood; in short: as §1

Chain of Chromatin remodeling regulator CECR2 (Q9BXF3 whole entry): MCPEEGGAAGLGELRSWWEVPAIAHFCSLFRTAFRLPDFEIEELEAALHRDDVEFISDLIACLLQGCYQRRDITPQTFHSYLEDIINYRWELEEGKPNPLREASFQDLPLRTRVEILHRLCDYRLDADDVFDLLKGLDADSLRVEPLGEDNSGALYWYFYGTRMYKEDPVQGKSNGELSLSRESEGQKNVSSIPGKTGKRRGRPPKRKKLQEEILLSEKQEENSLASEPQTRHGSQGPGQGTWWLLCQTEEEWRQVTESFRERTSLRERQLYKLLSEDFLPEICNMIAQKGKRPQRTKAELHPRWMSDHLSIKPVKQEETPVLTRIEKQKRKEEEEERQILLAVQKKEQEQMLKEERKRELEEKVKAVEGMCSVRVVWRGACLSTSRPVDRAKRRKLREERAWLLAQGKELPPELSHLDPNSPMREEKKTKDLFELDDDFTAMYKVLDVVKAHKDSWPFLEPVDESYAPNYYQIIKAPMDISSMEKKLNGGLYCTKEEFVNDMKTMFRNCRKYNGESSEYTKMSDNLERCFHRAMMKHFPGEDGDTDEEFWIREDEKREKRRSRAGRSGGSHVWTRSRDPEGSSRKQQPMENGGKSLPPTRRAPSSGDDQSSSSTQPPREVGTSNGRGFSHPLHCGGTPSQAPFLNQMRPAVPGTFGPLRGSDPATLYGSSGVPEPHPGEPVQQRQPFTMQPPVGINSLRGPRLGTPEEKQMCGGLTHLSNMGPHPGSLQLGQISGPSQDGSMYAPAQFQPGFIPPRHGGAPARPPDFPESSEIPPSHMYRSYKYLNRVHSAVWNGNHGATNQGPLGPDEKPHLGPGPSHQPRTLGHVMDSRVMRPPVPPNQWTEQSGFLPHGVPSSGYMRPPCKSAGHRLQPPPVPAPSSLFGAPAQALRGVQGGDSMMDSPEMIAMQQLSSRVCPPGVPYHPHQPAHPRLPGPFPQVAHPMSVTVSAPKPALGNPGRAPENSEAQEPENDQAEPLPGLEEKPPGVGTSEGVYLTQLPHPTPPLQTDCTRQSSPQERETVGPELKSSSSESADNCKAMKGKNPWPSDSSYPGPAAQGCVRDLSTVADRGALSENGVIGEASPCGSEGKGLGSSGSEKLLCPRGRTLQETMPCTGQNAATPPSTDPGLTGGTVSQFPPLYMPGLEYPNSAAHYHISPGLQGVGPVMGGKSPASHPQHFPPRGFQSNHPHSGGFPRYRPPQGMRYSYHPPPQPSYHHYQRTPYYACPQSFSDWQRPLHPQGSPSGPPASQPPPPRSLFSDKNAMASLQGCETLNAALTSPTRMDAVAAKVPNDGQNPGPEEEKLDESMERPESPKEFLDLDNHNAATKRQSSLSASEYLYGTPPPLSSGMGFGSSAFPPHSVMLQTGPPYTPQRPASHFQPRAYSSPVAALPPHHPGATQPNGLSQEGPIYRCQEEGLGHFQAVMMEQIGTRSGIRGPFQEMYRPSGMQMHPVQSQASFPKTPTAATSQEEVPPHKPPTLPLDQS

| IC50 [1] | IC50 [2] | IC50 [3] | Kd [4] | Papp B→A at 2 h, 10 µM [5] | GI50 [7] | GI50 [8] | GI50 [9] | GI50 [12] | clearance [13] | Cmax [14] | AUC(0-inf) [15] | Compound | GI50 [6] | GI50 [10] | GI50 [11] |
| --- | --- | --- | --- | --- | --- | --- | --- | --- | --- | --- | --- | --- | --- | --- | --- |
| > 100 µM | 77 µM | > 20 µM |  |  |  |  |  |  |  |  |  | CCc1cc2cc(NS(=O)(=O)c3ccc(C#N)cc3)ccc2n(CC)c1=O |  |  |  |
|  |  |  | 0.04 µM | 50 ×10⁻⁶ cm/s | 9.9 µM | 1 to 10 µM | 1 to 10 µM | 1 to 10 µM | 4 mL/min/kg | 4 µM | 5700 ng·h/mL | Cc1cc2cc(NS(=O)(=O)c3ccc(C#N)cc3)ccc2n(C)c1=O | 4.6 µM | 1 to 10 µM | 1 to 10 µM |
